Data published in ChEMBL document CHEMBL1127749 (J Med Chem, 1994).

Columns and labels:
[1] = biological target: T1, Muscarinic acetylcholine receptor M1 (Rattus norvegicus, UniProt P08482); assay: In vitro binding affinity for muscarinic M1 receptor by displacing [3H]pirenzepine binding on rat brain homogenate.; assay type: tissue-based
T1 sequence (P08482 whole entry): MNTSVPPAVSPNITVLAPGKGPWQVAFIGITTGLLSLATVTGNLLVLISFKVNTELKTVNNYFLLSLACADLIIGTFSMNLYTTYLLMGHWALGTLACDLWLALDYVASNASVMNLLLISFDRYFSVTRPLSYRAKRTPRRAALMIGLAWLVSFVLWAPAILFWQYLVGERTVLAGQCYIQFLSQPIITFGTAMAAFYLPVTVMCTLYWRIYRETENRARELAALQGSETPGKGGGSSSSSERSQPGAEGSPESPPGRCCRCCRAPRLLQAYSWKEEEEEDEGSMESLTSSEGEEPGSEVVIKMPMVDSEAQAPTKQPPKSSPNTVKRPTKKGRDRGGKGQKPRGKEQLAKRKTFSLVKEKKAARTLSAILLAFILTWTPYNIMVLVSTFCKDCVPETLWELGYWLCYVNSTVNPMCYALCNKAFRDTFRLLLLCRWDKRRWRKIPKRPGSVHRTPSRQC
How it was run: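 Two complete curves, five test concentrations spanning 3 decades, each in triplicate. IC50 read from hand-drawn log concentration–response curves, converted to Ki by Cheng–Prusoff.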

[2] = biological target: Muscarinic acetylcholine receptor; assay: In vitro binding affinity for muscarinic receptor by displacing [3H]oxotremorine-M binding on rat brain homogenate.; assay type: tissue-based
How it was run: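 Duplicate full curves of five drug concentrations over 3 decades, triplicate points. IC50 taken from hand-drawn log curves; Ki via Cheng–Prusoff.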

[3] = biological target: T1, Muscarinic acetylcholine receptor M1; assay: M1 agonist activity estimated by rat superior cervical ganglion depolarization; assay type: functional, tissue-based
[4] = biological target: Muscarinic acetylcholine receptor M2 (Cavia porcellus); assay: M2 agonist activity estimated by depression of isolated guinea pig left atrium
[5] = biological target: Muscarinic acetylcholine receptor M3 (Cavia porcellus)
[6] = biological target: Muscarinic acetylcholine receptor; assay: In vitro binding affinity for muscarinic receptor by displacing [3H]quinuclidinyl benzilate binding on rat brain homogenate; assay type: tissue-based
How it was run: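 Two concentration–response curves, five concentrations covering 3 decades, triplicates. IC50 estimated from hand-drawn log concentration–response curves and converted to Ki with Cheng–Prusoff equation.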

[7] = biological target: Muscarinic acetylcholine receptor; assay: In vitro binding affinity for muscarinic receptor by displacing [3H]quinuclidinyl benzilate binding on rat brain stem homogenate.; assay type: tissue-based
How it was run: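 Two full curves, five test concentrations over 3 decades in triplicate. Hand-drawn log curves gave IC50; Ki by Cheng–Prusoff.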

[8] = species on record: Rattus norvegicus; assay: Ratio of binding affinity at [3H]quinuclidinyl benzilate binding on rat brain stem homogenate to [3H]pirenzepine binding on rat brain homogenate
[9] = species on record: Rattus norvegicus; assay: Ratio of binding affinity at [3H]quinuclidinyl benzilate binding on rat brain homogenate to [3H]- Oxotremorine-M binding on rat brain homogenate; assay type: functional
How it was run: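 Ago ratio computed as Ki from [³H]QNB binding to whole rat brain homogenate divided by Ki from [³H]oxotremorine-M binding to whole rat brain homogenate.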

[10] = biological target: Muscarinic acetylcholine receptor M2 (Mus musculus) (UniProt Q9ERZ4); assay: In vivo determination of peripheral M2 receptor mediated hypothermia, cholinergic side effect
[11] = biological target: Muscarinic acetylcholine receptor M2 (Mus musculus) (UniProt Q9ERZ4); assay: In vivo determination of peripheral M2 receptor mediated salivation, cholinergic side effect
[12] = biological target: Muscarinic acetylcholine receptor M2 (Mus musculus) (UniProt Q9ERZ4); assay: In vivo determination of peripheral M2 receptor mediated tremor, cholinergic side effect

| Structure (SMILES) | Ki [1] | Ki [2] | EC50 [3] | EC50 [4] | EC50 [5] | Ki [6] | Ki [7] | Ratio [8] | Ratio [9] | ED50 [10] | ED50 [11] | ED50 [12] |
| --- | --- | --- | --- | --- | --- | --- | --- | --- | --- | --- | --- | --- |
| C=CCn1ncc(C2CCCNC2)n1 (single isomer, unassigned; (+)) [listing 1 of 2 here] | 210 nM | 45 nM | > 3400 nM | 680 nM | 4300 nM | 190 nM | 330 nM | – | – | – | – | – |
| CCCCn1ncc(C2=CCCN(C)C2)n1 | 13 nM | 2.5 nM | – | – | – | 48 nM | 37 nM | 2.8 | 19 | – | – | – |
| C=CCn1ncc(C2CCCNC2)n1 (stereo in doubt; (-)-15b) [listing 1 of 2 here] | – | – | – | – | – | – | – | 1.8 | 14 | > 130 µmol/kg | > 130 µmol/kg | > 130 µmol/kg |
| C=CCn1ncc(C2CCCNC2)n1 (stereo in doubt; (-)-15b) [listing 2 of 2 here] | 170 nM | 37 nM | > 2500 nM | 840 nM | – | 530 nM | 310 nM | – | – | – | – | – |
| C#CCn1ncc(C2CCCNC2)n1 (stereo in doubt; (-)-15c) | – | – | – | – | – | – | – | 0.2 | 35 | 11 µmol/kg | 20 µmol/kg | 41 µmol/kg |
| CCN1C(=O)CC2(CCN(C)CC2)C1=O | 400 nM | 14 nM | ≥ 1100 nM | 400 nM | 430 nM | 690 nM | 400 nM | 1 | 49 | – | – | – |
| CCn1ncc(C2CCCNC2)n1 (racemic) | 260 nM | 11 nM | – | – | – | 530 nM | 280 nM | 1.1 | 48 | – | – | – |
| Cn1nnc(C2CCCNC2)n1 (racemic) | 2300 nM | 33 nM | – | – | – | – | – | – | – | – | – | – |
| C#CCn1ncc(C2CCCNC2)n1 (racemic) [listing 1 of 2 here] | 84 nM | 2.5 nM | – | – | – | 320 nM | 130 nM | – | – | – | – | – |
| CC1=C(c2nnn(C)n2)CNCC1 | 960 nM | 570 nM | – | – | – | – | – | – | – | – | – | – |
| C#CCn1nnc(C2CCCNC2)n1 (racemic) | 260 nM | 31 nM | – | – | – | – | – | – | – | – | – | – |
| C#CCn1ncc(C2CCCNC2)n1 (racemic) [listing 2 of 2 here] | – | – | – | – | – | – | – | 1.5 | 130 | 10 µmol/kg | 8.1 µmol/kg | 54 µmol/kg |
| CCCn1ncc(C2=CCCNC2)n1 | 77 nM | 6.1 nM | – | – | – | 270 nM | 210 nM | 2.7 | 44 | – | – | – |
| C=CCn1ncc(C2CCCNC2)n1 (single isomer, unassigned; (+)) [listing 2 of 2 here] | – | – | – | – | – | – | – | 1.6 | 4.2 | > 260 µmol/kg | > 260 µmol/kg | > 260 µmol/kg |
| Cn1ncc(C2=CCCNC2)n1 | 500 nM | 0.34 nM | – | – | – | 570 nM | 90 nM | 0.2 | 1700 | – | – | – |

More lines, main results first:

| Ki [1] | Ki [2] | Structure (SMILES) | EC50 [3] | EC50 [4] | EC50 [5] | Ki [6] | Ki [7] | Ratio [8] | Ratio [9] | ED50 [10] | ED50 [11] | ED50 [12] |
| --- | --- | --- | --- | --- | --- | --- | --- | --- | --- | --- | --- | --- |
| 24000 nM | 5400 nM | CN1CCC=C(c2nnnn2C)C1 | – | – | – | – | – | – | – | – | – | – |
| 40 nM | 33 nM | C=Cn1ncc(C2=CCCN(C)C2)n1 | – | – | – | – | – | – | – | – | – | – |
| 32 nM | 52 nM | CCCCCCn1nnc(C2=CCCN(C)C2)n1 | – | – | – | 100 nM | 220 nM | 6.9 | 1.9 | – | – | – |
| 6.3 nM | 4.7 nM | C=CCn1ncc(C2=CCCN(C)C2)n1 | – | – | – | 43 nM | 32 nM | 5.1 | 9.1 | – | – | – |
| 270 nM | 300 nM | CCn1nnc(C2=CCCN(C(C)C)C2)n1 | – | – | – | – | – | – | – | – | – | – |
| 1350 nM | 4.5 nM | Cn1nnc(C2=CCCNC2)n1 | – | – | – | – | – | – | – | – | – | – |
| 57 nM | 2.8 nM | CCCn1nnc(C2=CCCN(C)C2)n1 | – | – | – | 100 nM | 180 nM | 3.2 | 36 | – | – | – |
| 140 nM | 78 nM | CCN1CCC=C(c2nnn(CC)n2)C1 | – | – | – | – | – | – | – | – | – | – |
| 21 nM | 13 nM | C=CCn1nnc(C2=CCCN(C)C2)n1 | – | – | – | 140 nM | 46 nM | 2.2 | 11 | – | – | – |
